Runt-SMMHC FRET – inhibitors of human RUNX1 Runt domain binding to CBFb-SMMHC. Q01196+Q13951. Cerulean-Runt/Venus-CBFb-SMMHC FRET ratio 530/480, 1 h. inhibition, % at 20 µM. actives 0.74% (n = 220,000). AID 1434;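 active means mean inhibition across duplicate retests at 20 µM reaching about 50%, limit read from the data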;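 further: 0% = DMSO wells and 100% = wells with excess untagged CBFb-SMMHC; inhibitors lower the FRET ratio by blocking Runt binding to CBFb-SMMHC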
14-3-3 Bad inh – disrupts binding of bovine 14-3-3 zeta to phospho-Bad peptide; P63103; TR-FRET 14-3-3zeta/Dy647-pBad peptide displacement, 1 h; inhibition, % at 21.7 µM; actives 0.71% (n = 220,000);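 active means inhibition above about 70%, limit read from the data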;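 further: 0% = full 14-3-3 plus peptide FRET controls and 100% = background without 14-3-3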
Runt-CBFb FRET – blocks binding of human RUNX1 Runt domain to CBFb. Q01196+Q13951. Cerulean-Runt/Venus-CBFb FRET ratio 530/480, 1 h. inhibition, % at 20 µM. actives 0.46% (n = 220,000). AID 1496;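 active means inhibition over about 50% at 20 µM in the single-dose screen, limit read from the data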;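 further: 0% = DMSO wells and 100% = excess unlabeled CBFb competitor control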
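test system = Cerulean-Runt domain fusion protein, energy donor | probe or stimulus = Venus-CBFb binding partner, 100 nM | incubation = two 1 h room-temperature incubations shielded from light | detection = fluorescence energy transfer, 422 nm excitation, 530/480 nm emission | measure = loss of energy transfer signal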
RanGTP-Imp inh – disruptors of Ran-importin-beta complex formation – biochemical, FRET, CFP-Ran, YFP-importin-beta, homogeneous, primary screen; cell-free CFP-Ran/YFP-importin-beta FRET ratio; AID 2216; actives 1.1% (n = 300,000); inhibition, % (concentration not given with the values);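 active means more than half of the replicate wells show a fall in the fluorescence ratio signal beyond about 16%, limit read from the data, passing the limit was not always enough; inconclusive means exactly half of the replicate wells pass the set limit; inactive means fewer than half of replicates pass the limit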;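 further: 0% = DMSO wells and 100% = Ran loaded with GDP instead of GTP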
Tb hexokinase – blocks Trypanosoma brucei hexokinase 1 activity | recombinant TbHK1, G6PDH-coupled NADH A340 | AID 1430 | inhibition, % at 10 µM | actives 0.11% (n = 220,000);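 active means inhibition of 50% or more in the single-dose primary screen; inactive means inhibition below 50%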
Hck-Nef inh – human Hck-Nef kinase inhibition | Recombinant Hck-YEEI plus Nef, Z-Lyte FRET kinase assay | inhibition, % at 20 µM | actives 0.68% (n = 220,000) | AID 463187;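 active means Hck-Nef kinase inhibition above about 50%, limit read from the data; inactive means inhibition below that limit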;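 further: 0% = DMSO with Hck plus Nef and 100% = Hck alone without Nef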
Target sequence (P08631 whole entry, looked up): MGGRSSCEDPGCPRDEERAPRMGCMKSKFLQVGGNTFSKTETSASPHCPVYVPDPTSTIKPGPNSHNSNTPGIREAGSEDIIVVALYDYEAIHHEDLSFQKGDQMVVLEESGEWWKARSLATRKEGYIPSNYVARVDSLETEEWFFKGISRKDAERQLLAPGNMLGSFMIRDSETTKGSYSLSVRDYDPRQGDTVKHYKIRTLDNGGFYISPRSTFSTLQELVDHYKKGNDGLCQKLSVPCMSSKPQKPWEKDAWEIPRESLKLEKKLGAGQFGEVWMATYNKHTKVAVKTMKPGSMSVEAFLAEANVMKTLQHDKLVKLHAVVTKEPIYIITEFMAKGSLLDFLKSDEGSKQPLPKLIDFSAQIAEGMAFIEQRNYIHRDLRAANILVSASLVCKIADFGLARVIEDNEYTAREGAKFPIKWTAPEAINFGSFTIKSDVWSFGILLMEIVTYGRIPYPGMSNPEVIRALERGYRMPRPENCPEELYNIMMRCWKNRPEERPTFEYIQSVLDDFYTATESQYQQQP
G6PDH ctr – Leuconostoc glucose-6-phosphate dehydrogenase inhibition, counter-screen. shares compounds with Tb hexokinase. purified G6PDH, NADH absorbance, 1 h. inhibition, % at 10 µM. actives 7% (n = 210). AID 2516;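 active means at least 50% inhibition in the glucose-6-phosphate dehydrogenase coupled counterscreen; inconclusive means no clear call, values can overlap the other calls; inactive means inhibition below 50%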
TbHK1 rescreen – T. brucei hexokinase 1 inhibition, rescreen | actives 10% (n = 210) | AID 2560 | inhibition, % at 10 µM | shares compounds with Tb hexokinase | recombinant TbHK1, G6PDH-coupled NADH A340 absorbance;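 active means inhibition of at least 50% in both of the two screening runs; inconclusive means at least 50% in one run, below 50% in the other; inactive means inhibition below 50% in both runs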;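 further: 0% and 100% set by the maximum and minimum signal control wells on each plate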
An asterisk follows results filed as active; ? = inconclusive; / = no result given. The list is not random: actives were taken first. Their share in the collection is about 2.2%.

SMILES	Runt-SMMHC FRET	14-3-3 Bad inh	Runt-CBFb FRET	RanGTP-Imp inh	Tb hexokinase	Hck-Nef inh	G6PDH ctr	TbHK1 rescreen
CC12CCC(C(=O)NC(c3ccccc3)c3ccccc3)(OC1=O)C2(C)C (stereo not given)	2	-11	3	5	61*	0	-7	4
S=c1[nH]nc(-c2ccco2)n1/N=C/C=C/c1ccco1	39	-5	50	-1	-32	2	/	/
CNc1nc(-c2ccccc2)[n+](-c2ccc(C)cc2)s1	56*	47	10	-1	61*	-3	17	85*
Cc1cc(N)n2nc(C)c(-c3ccc(Cl)cc3)c2n1	-5	1	-3	-2	-5	18	/	/
COC(=O)NCCOC(=O)N(O)c1ccc(Br)cc1	6	4	-1	/	57*	5	-1	3
Cc1c(Cl)cccc1N1C(=O)C2ON(c3ccccc3)C(c3cccnc3)C2C1=O (stereo not given)	0	-4	0	-1	51*	2	-26	-9
[S-]c1nnc(-c2ccc(Br)cc2)n1-c1ccccc1.[Zn+2]	/	/	/	-3	/	/	/	/
CCCCn1c(N)c(N(CC)C(=O)CSCC(=O)Nc2ccc(OC)cc2)c(=O)[nH]c1=O	/	/	/	-3	/	/	/	/
C=CCn1c(=O)c(C(=O)Nc2cc(C)ccn2)c(O)c2ccccc21	/	/	/	5	/	/	/	/
O=C(Cc1nnc(NC(=O)Nc2ccc(F)cc2)s1)NCc1ccccc1	-1	6	0	0	7	21	/	/
CC1=CCC[C@@H]2[C@@](C)(CC/C(C)=C/C(=O)O)[C@H](C)CC[C@@]12C	-2	8	-8	3	28	12	/	/
Clc1ccc(-c2nnc(NC3=NCCCCC3)o2)cc1	-2	3	-5	-1	50*	0	-3	2
O=C(O)C1CCCCC1C(=O)NCCCN1CCOCC1 (stereo not given)	-1	0	-3	6	51*	5	-7	-3
CC1CCN(c2nnc(-c3cccs3)c3ccccc23)CC1	-1	-4	0	-5	-3	-1	/	/
COC1OC(COC(=O)c2ccccc2)C(OC(=O)c2ccccc2)C1OC(=O)c1ccccc1 (stereo not given)	/	/	/	-1	/	/	/	/
COc1cc(NC(=O)c2ccc([N+](=O)[O-])cc2)c(OC)cc1NC(=O)CC(C)C	2	-10	-3	3	4	-3	/	/
Cc1ccc(C(=O)NN(CCC(=O)NC(C)(C)C)C2=NS(=O)(=O)c3ccccc32)cc1	5	-5	1	4	28	-1	/	/
NC(=O)C1CCN(C(=O)c2cc(S(=O)(=O)N3CCOCC3)c(Cl)cc2Cl)CC1	-2	-2	2	1	69*	6	-8	-3
COc1cccc(NC(=O)CSc2nc3scc(C)c3c(=O)[nH]2)c1	/	/	/	1	/	/	/	/
CN1CCN(CCNC(=O)c2ccc3nc(-c4ccc(F)cc4)c(-c4ccc(F)cc4)nc3c2)CC1	/	/	/	1	/	/	/	/
CCOC(=O)C1(CC/C(C)=N\NC(N)=O)CC(C)(C)OC1=O (stereo not given)	1	0	0	6	0	0	/	/
CCN(CC)S(=O)(=O)c1ccc(C(=O)Nc2ncn(Cc3ccccc3)n2)cc1	3	-12	-1	-2	64*	7	-5	2
CN1CCN(S(=O)(=O)c2cccc(C(=O)N(C)CC(=O)Nc3ccc(F)c(F)c3F)c2)CC1	/	/	/	5	/	/	/	/
O=C(O)CSc1cc(NS(=O)(=O)c2cccc([N+](=O)[O-])c2)c2ccccc2c1O	-4	86*	15	0	63*	45	74*	62*
COc1cc(C2C(C#N)=C(N)Oc3cc(N(C)C)ccc32)cc2c1OCO2 (stereo not given)	13	-11	-9	27*	59*	5	-7	-13
SMILES	Runt-SMMHC FRET	14-3-3 Bad inh	Runt-CBFb FRET	RanGTP-Imp inh	Tb hexokinase	Hck-Nef inh	G6PDH ctr	TbHK1 rescreen
CC1(C)Cc2c(C#N)c(N)sc(=S)c2CO1	-48	32	-5	-1	73*	10	101*	68*
CCOC(=O)/C(C#N)=C/c1cc2ccc(C)cc2nc1Cl	-9	2	-4	-3	-2	2	/	/
O=C(CCN1C(=O)c2ccccc2C1=O)N1CCN(Cc2ccccc2)CC1	0	-8	1	10	-12	1	/	/
O=C1CN(C(=O)COC(=O)CCC(=O)c2ccc3c(c2)OCCO3)c2ccccc2N1	-3	-2	0	-3	50*	7	-6	-5
CCOC(=O)c1c(-c2ccccc2)[nH]c2ccc(O)cc12	-2	-9	-1	2	-10	5	/	/
Cc1noc(C)c1C(=O)N1CCC(C(=O)c2ccccc2)CC1	-10	-2	0	0	-3	2	/	/
O=C(O)c1ccccc1-c1nc(-c2ccccc2)c(-c2ccccc2)[nH]1	4	-4	1	-1	-8	4	/	/
CCCn1c(SCC(=O)Nc2ccccc2CC)nnc1C(C)C	-1	-1	0	-1	65*	4	3	2
COc1ccc(CCC(=O)NNC(=S)NCc2ccc(F)cc2)cc1	-4	-13	-1	23*	6	19	/	/
N#Cc1c(-c2ccccc2)[nH]c(=O)[nH]c1=O	0	-1	0	-1	-1	24	/	/
COc1cc(=O)n(C)c2ccccc12	5	-3	2	3	-14	2	/	/
CC(=O)N1N=C(c2ccc(Cl)cc2)CC1c1ccco1 (stereo not given)	-5	6	1	4	-2	11	/	/
O=C(O)CCCCC1CCSS1 (stereo not given)	27	99*	38	-2	86*	101*	-39	96*
COc1ccc(/C(N)=N/OC(=O)CC2CCCCC2)cc1	/	/	/	0	/	/	/	/
N#Cc1cc(Sc2ccccn2)c(Sc2ccccn2)cc1C#N	0	1	3	2	58*	9	-12	-9
COC(=O)[C@H]1C[C@@H]1[C@H](NC(=O)c1ccccc1)c1ccccc1	-3	-7	0	-4	-1	-6	/	/
CC(C)CC(=O)NC(=S)N1CCN(c2ccc([N+](=O)[O-])cc2Cl)CC1	0	-3	-4	3	-7	1	/	/
CCOC(=O)N1CCN(c2ccc(S(=O)(=O)N(Cc3ccccc3)Cc3ccccc3)cn2)CC1	13	-3	-5	-3	58*	1	-46	7
CC(C)C(O)P(=O)(OCc1ccccc1)c1ccc(N(C)C)cc1 (stereo not given)	-8	20	3	-1	57*	9	-5	2
S=C(NNc1ccnc2cc(Cl)ccc12)Nc1ccc(Cl)cc1Cl	-21	92*	20	-3	61*	26	109*	60*
Cc1ccc(-c2nnc3c4ccccc4c(C)nn23)cc1NC(=O)CN1CCOCC1	-1	-6	1	-1	51*	6	-20	-11

Bioassay records: PubChem BioAssay, several laboratories
